# From ChEMBL document CHEMBL1123530, “Adriamycin analogues. Preparation and biological evaluation of some thio ester analogues of adriamycin and N-(trifluoroacetyl)adriamycin 14-valerate” (J Med Chem, 1986)
# Columns and labels:
# CCRF-CEM = assay: In vitro growth-inhibition assay utilizing CCRF-CEM cells, a lymphoblastic leukemic line of human origin; assay type: functional; details: read-out: ID50 (the source's name)
# Summary of the method: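 Human CCRF-CEM lymphoblastic leukemia cells in continuous suspension culture, exposed continuously to drug for 48 h. ID₅₀ is the concentration giving 50% reduction in growth versus untreated control cultures.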
# [1] = Time for esterases in unfractionated mouse serum to reduce the concentration due to thio ester deacylation; 10 % hydrolysis at 60 mins; assay type: ADME
# Summary of the method: (§1)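 Drug incubated at 37 °C in pH 7.0 carbonate buffer containing 1% unfractionated mouse serum, pooled from 10 animals and stored at -70 °C. Loss of parent compound followed by HPLC; T1/2 is time for the initial concentration to fall by 50% through thio ester deacylation.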
# Nucleic Acid = assay: (§2) Compound was tested in vitro for ability to bind with double helical calf thymus DNA was determined spectrophotometrically at 480 nmby spectral shift method and the value expressed as the ratio A/Ao; assay type: nucleic-acid assay; details: Bos taurus
# Summary of the method: (§3)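 Calf thymus double-helical DNA in pH 7.0 Tris buffer, drug/DNA molar ratio 0.1. Absorbance at 480 nm measured for drug alone (A₀) and after mixing with DNA (A), reported as A/A₀ (spectral shift method).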
# [2] = Time for esterases in unfractionated mouse serum to reduce the concentration due to thio ester deacylation; assay type: ADME; summary of the method: as §1
# Mus musculus [3] = assay: (§4) Compound was evaluated in vivo for antitumor activity utilizing the murine P388 leukemia system in B6D2F1 male mice.; assay type: functional
# Summary of the method: (§5)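 B6D2F1 male mice were inoculated ip on day 0 with 10⁶ P388 leukemia cells. Drug was given ip once daily on days 1–4, broadly following standard NCI protocols. Activity was read as percent increase in life span relative to untreated controls, reported at the highest nontoxic dose. The experiment was terminated on day 60.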
# P388 = assay: as §4; assay type: functional, Mus musculus; summary of the method: as §5
# Mus musculus [4] = assay: Compound was evaluated in vivo for antitumor activity utilizing the murine P388 leukemia system in B6D2F1 male mice; Curative; assay type: functional, organism-based
# Summary of the method: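 Murine P388 leukemia in B6D2F1 male mice; 10⁶ tumor cells inoculated ip on day 0; drug given ip once daily on days 1–4, largely per standard NCI protocols. Outcome is percent increase in life span versus untreated controls, at highest nontoxic dose; experiment ended day 60.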
# [5] = as §2; summary of the method: as §3
# [6] = T 1/2 value indicates the time required for the initial concentration of compound to be reduced by 50%,; assay type: ADME; summary of the method: as §1
half-life [1] [min],Ratio [5],half-life [6] [min],SMILES,IC50 (CCRF-CEM) [nM],Ratio (Nucleic Acid),half-life [2] [min],ILS (Mus musculus [3]) [%],Optimal dose (P388) [mg/kg],ILS (Mus musculus [4])
> 60,,,COc1cccc2c1C(=O)c1c(O)c3c(c(O)c1C2=O)C[C@@](O)(C(=O)CSC(=O)c1ccccc1)C[C@@H]3OC1CC(NC(=O)C(F)(F)F)C(O)C(C)O1 (stereo partly specified),3800,0.98,,,,
,,,CCCC(=O)SCC(=O)[C@]1(O)Cc2c(O)c3c(c(O)c2[C@@H](OC2CC(NC(=O)C(F)(F)F)C(O)C(C)O2)C1)C(=O)c1c(OC)cccc1C3=O (stereo partly specified),> 5000,,42,,,
,,,COc1cccc2c1C(=O)c1c(O)c3c(c(O)c1C2=O)C[C@@](O)(C(=O)CSC(C)=O)C[C@@H]3OC1CC(NC(=O)C(F)(F)F)C(O)C(C)O1 (stereo partly specified),> 5000,,18,,,
,,,CCC(=O)SCC(=O)[C@]1(O)Cc2c(O)c3c(c(O)c2[C@@H](OC2CC(N)C(O)C(C)O2)C1)C(=O)c1c(OC)cccc1C3=O (stereo partly specified),720,0.61,5,80,20,
,,,COc1cccc2c1C(=O)c1c(O)c3c(c(O)c1C2=O)C[C@@](O)(C(=O)CO)C[C@@H]3O[C@H]1C[C@H](N)[C@H](O)[C@H](C)O1 [DOXORUBICIN],60,0.96,,157,3,
,,,CCCCC(=O)SCC(=O)[C@]1(O)Cc2c(O)c3c(c(O)c2[C@@H](OC2CC(NC(=O)C(F)(F)F)C(O)C(C)O2)C1)C(=O)c1c(OC)cccc1C3=O (stereo partly specified),> 5000,,22,,,
,,,CCCCC(=O)SCC(=O)[C@]1(O)Cc2c(O)c3c(c(O)c2[C@@H](OC2CC(N)C(O)C(C)O2)C1)C(=O)c1c(OC)cccc1C3=O (stereo partly specified),450,0.65,8,130,10,
,,,CCCCC(=O)OCC(=O)[C@]1(O)Cc2c(O)c3c(c(O)c2[C@@H](OC2CC(NC(=O)C(F)(F)F)C(O)C(C)O2)C1)C(=O)c1c(OC)cccc1C3=O (stereo partly specified),240,0.6,10,,50,Curative
,,,CCCC(=O)SCC(=O)[C@]1(O)Cc2c(O)c3c(c(O)c2[C@@H](OC2CC(N)C(O)C(C)O2)C1)C(=O)c1c(OC)cccc1C3=O (stereo partly specified),560,0.63,10,90,10,
,,,COc1cccc2c1C(=O)c1c(O)c3c(c(O)c1C2=O)C[C@@](O)(C(=O)CSC(=O)c1ccccc1)C[C@@H]3OC1CC(N)C(O)C(C)O1 (stereo partly specified),2300,0.65,8,140,10,
,,,COc1cccc2c1C(=O)c1c(O)c3c(c(O)c1C2=O)C[C@@](O)(C(=O)CSC(C)=O)C[C@@H]3OC1CC(N)C(O)C(C)O1 (stereo partly specified),900,0.61,6,220,25,
,0.99,80,CCC(=O)SCC(=O)[C@]1(O)Cc2c(O)c3c(c(O)c2[C@@H](OC2CC(NC(=O)C(F)(F)F)C(O)C(C)O2)C1)C(=O)c1c(OC)cccc1C3=O (stereo partly specified),2800,,,,,
